Measurements published in ChEMBL document CHEMBL1770105, “Discovery and evaluation of pyrazolo[1,5-a]pyrimidines as neuropeptide Y1 receptor antagonists” (Bioorg Med Chem Lett, 2011).
Blank lines part the entries; values can stand above or below the compound they belong to. Active and inactive are the calls of the source. No cut-off for these calls is given here.

Legend:
[1] = biological target: T1, Neuropeptide Y receptor type 1 (Homo sapiens, UniProt P25929); experiment: Displacement of [125I]-PYY from human recombinant NPY Y1 receptor overexpressed in membrane of Sf9 cells
T1 sequence (P25929 whole entry): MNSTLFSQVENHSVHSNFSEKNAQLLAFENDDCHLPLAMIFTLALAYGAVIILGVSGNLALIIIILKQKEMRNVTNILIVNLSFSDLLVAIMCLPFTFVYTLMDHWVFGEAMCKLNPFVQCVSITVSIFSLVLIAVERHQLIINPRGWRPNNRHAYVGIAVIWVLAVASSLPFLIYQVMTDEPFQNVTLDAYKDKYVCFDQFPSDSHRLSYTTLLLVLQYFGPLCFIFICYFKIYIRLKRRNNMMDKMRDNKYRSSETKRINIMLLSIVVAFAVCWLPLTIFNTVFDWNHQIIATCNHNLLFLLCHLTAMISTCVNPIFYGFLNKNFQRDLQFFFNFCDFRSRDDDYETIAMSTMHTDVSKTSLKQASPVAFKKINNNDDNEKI
Summary of the method: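 Human Y1 receptor: 125I-PYY displacement on Sf9 membranes overexpressing recombinant hY1R. Ki values are single determinations run in triplicate.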

[2] = biological target: T1, Neuropeptide Y receptor type 1; experiment: Antagonist activity at NPY Y1 receptor in human SK-N-MC cells assessed as inhibition of NPY-induced calcium mobilization by FLIPR assay; assay type: functional, cell-based
Summary of the method: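 SK-N-MC neuroblastoma cells plated at 25,000/well 4 days ahead, loaded with Fluo-3 for 1 h in 5% CO2, washed and resuspended in assay buffer (5 mM KCl, 115 mM NaCl, 0.96 mM NaH2PO4, 1 mM MgSO4, 2 mM CaCl2, 5 mM D-glucose) containing test compound.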

[3] = Plasma clearance in Sprague-Dawley rat at 1 mg/kg, iv and 3 mg/kg, po; assay type: ADME, organism-based
Summary of the method: (§1)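 Overnight-fasted, jugular-vein-cannulated SD rats (water ad libitum) dosed by oral gavage (3 mg/kg in 0.5% methyl cellulose, 2 mL/kg, n = 2) or iv via the jugular vein (1.0 mg/kg in 50% PEG, 1 mL/kg, n = 2).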

[4] = Fraction unbound in Sprague-Dawley rat plasma at 1 mg/kg, iv and 3 mg/kg, po; assay type: ADME, organism-based
[5] = tested on: Rattus norvegicus; experiment: Unbound plasma clearance in Sprague-Dawley rat 1 mg/kg, iv and 3 mg/kg, po; assay type: ADME, organism-based; details: in vivo
[6] = tested on: Rattus norvegicus; experiment: Antihypertensive activity in Sprague-Dawley rat assessed as inhibition of NPY-induced increase in arterial pressure at 3 mg/kg, iv; assay type: functional; details: Artery
Summary of the method: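 Overnight-fasted SD rats anesthetized with inactin (100 mg/kg ip), tracheal and femoral arterial/venous cannulae, on a heated pad. Arterial pressure and heart rate recorded every 5 s. NPY given as iv bolus every 15 min. After the third NPY bolus, compound given iv at 3 mg/kg in saline (1 mL/kg), followed by three further NPY injections.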

[7] = Half life in Sprague-Dawley rat at 1 mg/kg, iv and 3 mg/kg, po; assay type: ADME, organism-based; details: in vivo; summary of the method: as §1
[8] = Oral bioavailability in Sprague-Dawley rat at 3 mg/kg; assay type: ADME, organism-based; details: in vivo; summary of the method: as §1
[9] = Ratio of fraction unbound drug level in brain to plasma in Sprague-Dawley rat; assay type: ADME, cell-free
Summary of the method: (§2)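 Brain-to-plasma ratios calculated from unbound fractions. Unbound fraction in brain homogenate and whole plasma of rats or mice measured by equilibrium dialysis.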

[10] = Ratio of fraction unbound drug level in brain to plasma in FVB mouse; assay type: ADME, cell-free; summary of the method: as §2
[11] = Ratio of fraction unbound drug level in brain to plasma in Mdr1a/1b knockout mouse to FVB mouse at 5 mg.kg, sc after 0.5 hrs; assay type: ADME, organism-based
Summary of the method: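 Brain and plasma levels measured in Mdr1a/1b knockout and wild-type FVB mice 0.5 h after a 5 mg/kg sc dose. Brain/plasma ratios calculated from unbound fractions, measured by equilibrium dialysis of brain homogenate and plasma. Result expressed as knockout B/P over FVB B/P.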

[12] = tested on: Rattus norvegicus; experiment: Antiobesity activity in Sprague-Dawley rat assessed as reduction of NPY-induced food intake at 120 ug, icv after 4 hrs; assay type: functional, organism-based
Summary of the method: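 SD rats with icv cannulae, fed powdered chow ad libitum. Between 10 and 11 am in the light cycle, compound or propylene glycol vehicle co-infused icv with NPY in sterile water over 1 min. Food intake measured over the next 4 h. Crossover design, two treatments 2 days apart.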

[13] = tested on: Rattus norvegicus; experiment: Antiobesity activity in overnight fasted Sprague-Dawley rat assessed as decrease in food intake at 40 mg/kg, po followed by food re-feeding after 2 hrs post compound dose measured upto 2 hrs post re-feeding relative to control; assay type: functional; parameters: scale not given: the % may be the effect or the level left
Summary of the method: (§3)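 SD rats housed singly with powdered chow and water, fasted overnight, then dosed po at 40 mg/kg or vehicle (0.5% methyl cellulose in water). Pre-weighed food returned 2 or 4 h post-dose. Intake recorded 2 and 4 h after food was restored, relative to vehicle controls.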

[14] = tested on: Rattus norvegicus; experiment: Antiobesity activity in overnight fasted Sprague-Dawley rat assessed as decrease in food intake at 40 mg/kg, po followed by food re-feeding after 4 hrs post compound dose measured up to 2 to 4 hrs post re-feeding; assay type: functional, organism-based; parameters: dose 40 mg/kg; summary of the method: as §3
[15] = tested on: Rattus norvegicus; experiment: Neurotoxicity in Sprague-Dawley rat assessed as change in locomotor activity at 40 mg/kg, po; assay type: toxicity, organism-based; parameters: dose 40 mg/kg, route oral; details: in vivo
[16] = tested on: Rattus norvegicus; experiment: Antiobesity activity in Wistar rat assessed as decrease in nocturnal food intake at 40 mg/kg, po measured every 10 mins for 18 hrs post-dose; assay type: functional, organism-based; parameters: dose 40 mg/kg
Summary of the method: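 Wistar rats acclimated to a continuous food-intake monitoring system. Dosed po at 40 mg/kg or vehicle 30 min before the dark cycle. Intake logged every 10 min for 18 h post-dose. Compared with time-matched vehicle by two-tailed unpaired t-test.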

[17] = tested on: Rattus norvegicus; experiment: Neurotoxicity in Wistar rat assessed as change in locomotor activity at 40 mg/kg, po; assay type: toxicity, organism-based; parameters: dose 40 mg/kg, route oral; details: in vivo
[18] = tested on: Plasma; experiment: Unbound plasma concentration in Sprague-Dawley rat at 40 mg/kg, po after 2 hrs; assay type: ADME, organism-based; parameters: dose 40 mg/kg, route oral; details: in vivo
[19] = biological target: T2, Neuropeptide Y receptor type 2 (Homo sapiens, UniProt P49146); experiment: Binding affinity to human NPY Y2 receptor
T2 sequence (P49146 whole entry): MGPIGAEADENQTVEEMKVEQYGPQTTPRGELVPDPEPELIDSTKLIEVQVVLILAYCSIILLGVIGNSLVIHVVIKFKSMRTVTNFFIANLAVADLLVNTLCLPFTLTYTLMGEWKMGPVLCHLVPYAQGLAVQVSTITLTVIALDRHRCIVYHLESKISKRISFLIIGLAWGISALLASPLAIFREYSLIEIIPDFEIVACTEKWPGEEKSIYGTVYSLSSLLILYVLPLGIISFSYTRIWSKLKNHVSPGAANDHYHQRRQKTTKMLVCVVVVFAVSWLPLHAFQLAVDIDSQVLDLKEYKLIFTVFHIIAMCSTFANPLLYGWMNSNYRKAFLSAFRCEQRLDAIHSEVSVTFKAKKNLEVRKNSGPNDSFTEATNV

[20] = biological target: T3, Neuropeptide Y receptor type 5 (Homo sapiens, UniProt Q15761); experiment: Binding affinity to human NPY Y5 receptor
T3 sequence (Q15761 whole entry): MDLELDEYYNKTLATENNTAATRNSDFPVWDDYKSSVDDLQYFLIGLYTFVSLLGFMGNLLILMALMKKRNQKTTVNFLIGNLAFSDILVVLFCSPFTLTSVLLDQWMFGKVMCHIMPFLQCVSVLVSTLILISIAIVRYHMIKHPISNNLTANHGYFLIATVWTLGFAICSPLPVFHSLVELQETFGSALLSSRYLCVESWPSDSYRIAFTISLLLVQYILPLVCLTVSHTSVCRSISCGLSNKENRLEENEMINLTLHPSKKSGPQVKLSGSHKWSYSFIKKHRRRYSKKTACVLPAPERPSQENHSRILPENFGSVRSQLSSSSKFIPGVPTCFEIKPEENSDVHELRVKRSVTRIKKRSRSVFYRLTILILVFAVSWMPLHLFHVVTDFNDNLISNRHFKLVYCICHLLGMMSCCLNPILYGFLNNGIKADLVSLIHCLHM

[21] = biological target: T4, Corticotropin-releasing factor receptor 1 (Homo sapiens) (UniProt P34998); experiment: Binding affinity to CRHR at 10 uM
T4 sequence (whole entry): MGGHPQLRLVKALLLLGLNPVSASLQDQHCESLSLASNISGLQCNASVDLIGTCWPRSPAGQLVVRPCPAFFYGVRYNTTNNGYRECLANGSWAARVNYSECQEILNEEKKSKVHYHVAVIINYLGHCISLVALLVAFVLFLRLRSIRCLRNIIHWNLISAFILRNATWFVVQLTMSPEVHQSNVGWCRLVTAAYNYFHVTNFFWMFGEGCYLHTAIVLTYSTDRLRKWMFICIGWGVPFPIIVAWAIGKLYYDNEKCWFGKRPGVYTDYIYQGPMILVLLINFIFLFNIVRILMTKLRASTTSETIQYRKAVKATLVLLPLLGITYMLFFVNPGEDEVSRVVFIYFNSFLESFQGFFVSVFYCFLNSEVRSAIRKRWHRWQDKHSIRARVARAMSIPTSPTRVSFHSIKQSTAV

[22] = tested on: Rattus norvegicus; experiment: Antiobesity activity in overnight fasted Sprague-Dawley rat assessed as decrease in food intake at 40 mg/kg, po followed by food re-feeding after 2 hrs post compound dose measured up to 4 hrs post re-feeding relative to control; assay type: functional; parameters: scale not given: the % may be the effect or the level left; summary of the method: as §3
[23] = Drug level in Sprague-Dawley rat cerebral spinal fluid at 40 mg/kg, po after 2 hrs; assay type: ADME, organism-based; parameters: dose 40 mg/kg, route oral; details: cerebrospinal fluid, read-out: Drug uptake
Summary of the method: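 Rats dosed 40 mg/kg po were anesthetized with metofane at 2 h post-dose (n = 2). CSF drawn from the cisterna magna with a 26-gauge needle.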

[24] = Drug level in Sprague-Dawley rat brain interstitial fluid at 40 mg/kg, po after 2 hrs; assay type: ADME, organism-based; parameters: dose 40 mg/kg, route oral; details: read-out: Drug uptake
Summary of the method: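 Rats dosed 40 mg/kg po. Interstitial fluid collected at 2 h from the paraventricular nucleus with microdialysis probes.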

[25] = biological target: T5, Neuropeptide Y receptor type 1 (Rattus norvegicus, UniProt P21555); experiment: Displacement of [125I]PYY from rat recombinant NPY Y1 receptor overexpressed in membrane of Sf9 cells
T5 sequence (P21555 whole entry): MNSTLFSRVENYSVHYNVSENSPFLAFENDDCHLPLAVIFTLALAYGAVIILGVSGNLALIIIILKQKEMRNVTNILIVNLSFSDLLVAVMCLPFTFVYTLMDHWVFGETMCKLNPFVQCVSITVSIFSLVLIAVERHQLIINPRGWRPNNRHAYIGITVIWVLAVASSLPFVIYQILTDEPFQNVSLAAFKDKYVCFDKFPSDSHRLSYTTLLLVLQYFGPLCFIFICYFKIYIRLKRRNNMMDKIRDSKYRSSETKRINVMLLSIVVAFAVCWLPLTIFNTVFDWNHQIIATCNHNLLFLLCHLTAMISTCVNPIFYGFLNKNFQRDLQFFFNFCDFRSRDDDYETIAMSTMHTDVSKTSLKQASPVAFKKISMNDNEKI

Compound: COc1cc(Cl)c(-c2c(C)nn3c(NCCNCC(F)F)cc(C)nc23)c(Cl)c1
Ki [1]: 383 nM | Knockout-to-FVB ratio of unbound brain/plasma ratio [11]: 2

Compound: COc1ccc(CCNCCNc2cc(C)nc3c(-c4c(C)cc(C)cc4C)c(C)nn23)cc1
Ki [1]: 29 nM

Compound: COc1cc(Cl)c(-c2c(C)nn3c(NCC(C)NC4CCOCC4)cc(C)nc23)c(Cl)c1 (racemic)
Ki [1]: 5 nM | Knockout-to-FVB ratio of unbound brain/plasma ratio [11]: 10

Compound: COc1cc(Cl)c(-c2c(C)nn3c(NCCNCCF)cc(C)nc23)c(Cl)c1
Ki [1]: 22 nM | Knockout-to-FVB ratio of unbound brain/plasma ratio [11]: 4

Now from value to compound, other results behind:

Ki [1]: 1 nM | IC50 [2]: 7 nM | clearance [3]: 45 mL/min/kg | fraction unbound [4]: 0.059 | CL [5]: 763 mL/min/kg | half-life [7]: 1.2 h | bioavailability [8]: 13% | BPR [9]: 0.13 | BPR [10]: 0.1 | Knockout-to-FVB ratio of unbound brain/plasma ratio [11]: 9 | Cp [18]: 95 nM | IC50 [19]: > 10000 nM | IC50 [20]: > 10000 nM | inhibition [21]: < 50% | concentration at 2 h [23]: 26 nM | concentration at 2 h [24]: 17 nM | Ki [25]: 3.5 nM
Compound: COc1cc(Cl)c(-c2c(C)nn3c(NCCNC4CCOCC4)cc(C)nc23)c(Cl)c1
inhibition in vivo at 3 mg/kg [6]: 92% | Activity [12]: Active | Activity [13]: 12% | Activity [14]: inactive | Activity [15]: Non-toxic | Activity [16]: Active | Activity [17]: Non-toxic | Activity [22]: 12%

Ki [1]: 21 nM
Compound: Cc1cc(C)c(-c2c(C)nn3c(NCCNC4CCCC4)cc(C)nc23)c(C)c1

Ki [1]: 38 nM
Compound: Cc1cc(NCCNC2CCCC2)n2nc(C)c(-c3c(Cl)cccc3Cl)c2n1
